ChEMBL document CHEMBL5303300, “EUbOPEN Chemogenomics Library - Multiplex” (2023)
Where “and” joins values, the source holds several entries; their conditions need not be identical. Identical values can stand only once.

System: U2OS
Test: Multiplex assay against U2OS
Assay type: toxicity, cell-based
Conditions: human, number of replicates 2
Procedure, shortened: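 On a CQ1 microscope at 37°C and 5% CO2, live cells were imaged after compound addition. They had been stained at seeding with Hoechst33342, BioTracker Green Microtubule Cytoskeleton Dye, MitoTracker Red and Annexin V Alexa Fluor 680. CellPathfinder machine-learning gating assigned cells to Hoechst high-intensity objects or normal cells, normal cells to healthy, pyknosed or fragmented nuclei, and pyknosed cells to mitotic or apoptotic. Tubulin, mitochondrial-mass and membrane-permeability phenotypes are per cents of healthy-nucleus cells.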

[1] = 12 h, 1 µM, compound concentration 1 uM
[2] = 12 h, 10 µM, compound concentration 10 uM
[3] = 24 h, 1 µM, compound concentration 1 uM
[4] = 24 h, 10 µM, compound concentration 10 uM
[5] = 48 h, 1 µM, compound concentration 1 uM
[6] = 48 h, 10 µM, compound concentration 10 uM

CNc1ncc2cc(-c3ccc(-c4cccc(C)n4)cc3Cl)c(=O)n(C[C@H]3OC[C@H](N)CO3)c2n1
Population Apoptotic (%) [1]: 75% and 70%
Population Healthy Nuclei (%) [1]: 33% and 85%
Population Hoechst High Intensity Objects (%) [1]: 0%
Population Mitochondria Different-Phenotype (%) [1]: 7% and 0%
Population Mitotic Cells (%) [1]: 25% and 29%
Population Normal (%) [1]: 100% and 99%
Population Pyknosed Nuclei (%) [1]: 19% and 10%
Population Tubulin-Different-Phenotype (%) [1]: 42% and 70%
Population Apoptotic (%) [2]: 60% and 36%
Population Fragmented Nuclei (%) [2]: 38% and 16%
Population Healthy Nuclei (%) [2]: 28% and 54%
Population Hoechst High Intensity Objects (%) [2]: 5% and 0%
Population Membrane Permeable-Phenotype (%) [2]: 15% and 11%
Population Mitotic Cells (%) [2]: 39% and 63%
Population Normal (%) [2]: 94% and 99%
Population Pyknosed Nuclei (%) [2]: 32% and 29%
Population Tubulin-Different-Phenotype (%) [2]: 50% and 38%
Population Apoptotic (%) [3]: 80% and 76%
Population Healthy Nuclei (%) [3]: 42% and 79%
Population Hoechst High Intensity Objects (%) [3]: 0%
Population Mitochondria Different-Phenotype (%) [3]: 5% and 1%
Population Mitotic Cells (%) [3]: 20% and 23%
Population Normal (%) [3]: 100% and 99%
Population Pyknosed Nuclei (%) [3]: 23% and 12%
Population Tubulin-Different-Phenotype (%) [3]: 50% and 75%
Population Apoptotic (%) [4]: 43% and 53%
Population Fragmented Nuclei (%) [4]: 31% and 17%
Population Healthy Nuclei (%) [4]: 20% and 51%
Population Hoechst High Intensity Objects (%) [4]: 6% and 1%
Population Mitochondria Different-Phenotype (%) [4]: 57% and 19%
Population Mitotic Cells (%) [4]: 56% and 46%
Population Normal (%) [4]: 93% and 98%
Population Pyknosed Nuclei (%) [4]: 47% and 31%
Population Tubulin-Different-Phenotype (%) [4]: 21% and 32%
Population Apoptotic (%) [5]: 75% and 83%
Population Healthy Nuclei (%) [5]: 54% and 80%
Population Hoechst High Intensity Objects (%) [5]: 0%
Population Membrane Permeable-Phenotype (%) [5]: 9% and 2%
Population Mitochondria Different-Phenotype (%) [5]: 4% and 1%
Population Mitotic Cells (%) [5]: 25% and 16%
Population Normal (%) [5]: 100% and 99%
Population Pyknosed Nuclei (%) [5]: 16% and 13%
Population Tubulin-Different-Phenotype (%) [5]: 73% and 79%
Population Apoptotic (%) [6]: 60% and 61%
Population Fragmented Nuclei (%) [6]: 45% and 16%
Population Hoechst High Intensity Objects (%) [6]: 5% and 1%
Population Mitotic Cells (%) [6]: 39% and 38%
Population Normal (%) [6]: 94% and 98%
Population Pyknosed Nuclei (%) [6]: 41% and 34%
Population Tubulin-Different-Phenotype (%) [6]: 44% and 50%

COc1ccc(CC[C@@H](OC(=O)[C@@H]2CCCCN2C(=O)[C@H](c2cc(OC)c(OC)c(OC)c2)C2CCCCC2)c2cccc(OCCN3CCOCC3)c2)cc1OC
Population Apoptotic (%) [1]: 66% and 51%
Population Fragmented Nuclei (%) [1]: 10% and 3%
Population Healthy Nuclei (%) [1]: 64% and 82%
Population Hoechst High Intensity Objects (%) [1]: 0%
Population Membrane Permeable-Phenotype (%) [1]: 33% and 21%
Population Mitochondria Different-Phenotype (%) [1]: 16% and 37%
Population Mitotic Cells (%) [1]: 33% and 48%
Population Normal (%) [1]: 100% and 99%
Population Pyknosed Nuclei (%) [1]: 24% and 13%
Population Tubulin-Different-Phenotype (%) [1]: 45% and 43%
Population Apoptotic (%) [2]: 100% and 70%
Population Healthy Nuclei (%) [2]: 56% and 81%
Population Hoechst High Intensity Objects (%) [2]: 2% and 0%
Population Membrane Permeable-Phenotype (%) [2]: 82% and 57%
Population Mitochondria Different-Phenotype (%) [2]: 47% and 40%
Population Normal (%) [2]: 97% and 99%
Population Pyknosed Nuclei (%) [2]: 14%
Population Tubulin-Different-Phenotype (%) [2]: 100% and 98%
Population Apoptotic (%) [3]: 60% and 75%
Population Fragmented Nuclei (%) [3]: 11% and 3%
Population Healthy Nuclei (%) [3]: 65% and 77%
Population Hoechst High Intensity Objects (%) [3]: 0%
Population Membrane Permeable-Phenotype (%) [3]: 21% and 18%
Population Mitotic Cells (%) [3]: 40% and 24%
Population Normal (%) [3]: 100%
Population Pyknosed Nuclei (%) [3]: 23% and 18%
Population Tubulin-Different-Phenotype (%) [3]: 28% and 35%
Population Apoptotic (%) [4]: 73% and 96%
Population Fragmented Nuclei (%) [4]: 22% and 9%
Population Healthy Nuclei (%) [4]: 43% and 67%
Population Hoechst High Intensity Objects (%) [4]: 0%
Population Membrane Permeable-Phenotype (%) [4]: 89% and 86%
Population Mitochondria Different-Phenotype (%) [4]: 42% and 39%
Population Normal (%) [4]: 100% and 99%
Population Pyknosed Nuclei (%) [4]: 34% and 23%
Population Tubulin-Different-Phenotype (%) [4]: 100% and 99%
Population Apoptotic (%) [5]: 57% and 87%
Population Fragmented Nuclei (%) [5]: 10% and 3%
Population Healthy Nuclei (%) [5]: 55% and 75%
Population Hoechst High Intensity Objects (%) [5]: 0%
Population Membrane Permeable-Phenotype (%) [5]: 9% and 12%
Population Mitochondria Different-Phenotype (%) [5]: 15% and 37%
Population Normal (%) [5]: 100% and 99%
Population Pyknosed Nuclei (%) [5]: 35% and 21%
Population Tubulin-Different-Phenotype (%) [5]: 24% and 37%
Population Apoptotic (%) [6]: 96% and 91%
Population Fragmented Nuclei (%) [6]: 22% and 10%
Population Healthy Nuclei (%) [6]: 25% and 51%
Population Hoechst High Intensity Objects (%) [6]: 4% and 1%
Population Membrane Permeable-Phenotype (%) [6]: 91%
Population Mitochondria Different-Phenotype (%) [6]: 33% and 42%
Population Mitotic Cells (%) [6]: 4% and 8%
Population Normal (%) [6]: 96% and 98%
Population Pyknosed Nuclei (%) [6]: 52% and 37%
Population Tubulin-Different-Phenotype (%) [6]: 100%
